How the values were obtained:
LHRH receptor = target: T1, LHRH receptor (Homo sapiens, UniProt P30968); test: LHRH receptor competition assay of 99mTc conjugate, MDA-MB-231; assay type: cell-based; conditions: MDA-MB-231 cells, cotreatment with 100 μg LHRH, 1 μCi, 37 °C, γ counter; n = 3
T1 sequence (P30968 1-328): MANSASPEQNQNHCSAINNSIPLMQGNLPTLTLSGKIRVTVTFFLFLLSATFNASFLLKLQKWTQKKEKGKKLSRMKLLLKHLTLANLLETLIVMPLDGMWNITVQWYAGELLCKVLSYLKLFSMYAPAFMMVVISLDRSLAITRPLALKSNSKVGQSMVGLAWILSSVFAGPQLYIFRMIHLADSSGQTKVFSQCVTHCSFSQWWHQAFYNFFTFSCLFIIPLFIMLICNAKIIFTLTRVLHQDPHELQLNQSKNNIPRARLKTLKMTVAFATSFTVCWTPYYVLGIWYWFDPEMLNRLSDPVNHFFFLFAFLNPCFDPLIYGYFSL
Outline: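 MDA-MB-231 cells were grown in DMEM with 5 mM L-glutamine, 1% penicillin/streptomycin and 10% FBS at 37 °C, 5% CO2. Cells were seeded at 2 × 10^5 per well and cultured 48 h. 1 μCi (0.037 MBq) of 99mTc-labelled conjugate was added together with 100 μg LHRH and incubated at 37 °C for 15, 30, 60 and 120 min (n = 3). Cells were washed 3× in PBS, trypsinised and γ-counted. Uptake is % of cell counts over total counts, reported as mean ± SEM.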

MDA-MB-231 cells = test: MTT cell viability assay, MDA-MB-231; assay type: cell-based, human; conditions: highest dose 100 μM, compared to unconjugated [Re(CO)3(H2O)3]+
4T1 cells = test: MTT cell viability assay, 4T1; assay type: cell-based, mouse; conditions: highest dose 100 μM, compared to unconjugated [Re(CO)3(H2O)3]+
Outline: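 4T1 cells were kept in DMEM with 10% FBS and penicillin/streptomycin at 37 °C, 5% CO2, then seeded at 2000 cells/100 μL. Test compound or free [Re(CO)3(H2O)3]+ was applied at 0.1–100 μM for 24 h. Cells were washed 3× with PBS and grown 48 h in DMEM/10% FBS. MTT was added for 4 h, cells were solubilised with SDS, and absorbance was read at 595 nm.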

cell uptake with LHRH cotreatment (competition) (LHRH receptor) | Substance | cytotoxicity at the highest dose (MDA-MB-231 cells) | cytotoxicity at the highest dose (4T1 cells)
decrease | ^99mTc-Acdien-LHRH: Acdien-LHRH radiolabeled with [99mTc(CO)3]+ from Isolink kit |  | 
 | Re-Acdien-LHRH: Acdien-LHRH reacted with equimolar [Re(CO)3(H2O)3]+; nonradioactive rhenium-LHRH conjugate | did not induce cytotoxicity | 
 | Re-Acdien-peg-LHRH: PEGylated Acdien-peg-LHRH chelated with [Re(CO)3(H2O)3]+ | did not induce cytotoxicity | did not induce cytotoxicity

Reference: publication PMC7841779 (ACS Omega, 2021)
